A short description of test [1]: Cytostatic activity against human Hs578 cells after 5 days by SRB assay. To be noted: Hs578, 120 h. The test is classed as functional. In a few lines: (§1)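 Cells seeded in RPMI (colon, breast, lung lines), MEM (Du145) or F12K (PC3) with 10% FBS, 37 °C overnight. Day-zero plates fixed with cold 10% TCA. Compounds added as 5-fold serial dilutions for 5 days. Fixed, stained with 0.057% SRB in 1% acetic acid, dye solubilized in 10 mM Tris pH 10.5, A500 read. Growth % corrected for day-0 OD; GIC₅₀ from sigmoidal fit.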

For another test, the system named is HL-60. Kind of test: Cytotoxicity against human HL60 cells after 3 days by XTT assay. It is filed as functional, cell-based. The conditions noted are these: HL-60, 72 h. Summed up:
(§2)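 Cell viability of CCRF-CEM, HL60 and HeLa cells measured by XTT assay after 72 h incubation with compounds. IC₅₀ taken as mean of 2–4 independent experiments.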
In general terms: Tetrazolium dyes change colour on reduction, which living cells bring about.

Test [2] concerns CCRF-CEM. Kind of test: Cytotoxicity against human CCRF-CEM cells after 3 days by XTT assay. The test is classed as functional, cell-based. To be noted: 72 h. In a few lines:
as §2

Test [3] is described as follows: Cytotoxicity against human HeLaS3 cells after 3 days by XTT assay. It is filed as functional, cell-based. To be noted: HeLa S3, 72 h.
The subject of a further test is NCI-H23. In words: Cytotoxicity against human NCI-H23 cells after 5 days by SRB assay. It is filed as functional. The conditions noted are these: NCI-H23, 120 h. In a few lines: as §1
The subject of a further test is PC-3. Kind of test: Cytotoxicity against human PC3 cells after 5 days by SRB assay. It is filed as functional. To be noted: PC-3, 120 h. Summed up: as §1
The test system of another test is HCT-15. In words: Cytotoxicity against human HCT15 cells after 5 days by SRB assay. It is filed as functional. The conditions noted are these: HCT-15, 120 h. In a few lines: as §1
In general terms: Sulforhodamine B stains cellular protein and so reports cell mass.

In test [4] the test system is CCRF-CEM. Kind of test: Inhibition of RNA synthesis in human CCRF-CEM assessed as assessed as BrdU incorporation after 24 by flow cytometry. The test is classed as functional. In general terms: Dividing cells build labelled thymidine or BrdU into new DNA.
For the next test, the system named is BT-549. Kind of test: Cytotoxicity against human BT549 cells after 5 days by SRB assay. The test is classed as functional. To be noted: BT-549, 120 h. Summed up:
as §1

In test [5] the test system is DU-145. In words: Cellular uptake ion human DU145 cells measured per million cells after 6 hrs. It is filed as functional. In a few lines:
(§3)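 Du145 cells incubated with 10 μM compound for 6 or 24 h, PBS-washed, trypsinized, pelleted, spun through Nyosil M25 oil. Extracts analysed by LC/MS/MS for parent nucleoside, monophosphate and triphosphate. Standards and QC samples prepared in untreated-cell extracts. Expressed as pmol per million cells.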

The test system of test [6] is DU-145. Kind of test: Cellular uptake ion human DU145 cells assessed as monophosphate level measured per million cells after 6 hrs. The test is classed as functional. In a few lines: as §3
Test [7] relates to DU-145. Kind of test: Cellular uptake ion human DU145 cells measured per million cells after 24 hrs. It is filed as functional. Summed up: as §3
In test [8] the test system is DU-145. In words: Cellular uptake ion human DU145 cells assessed as monophosphate level measured per million cells after 24 hrs. It is filed as functional. Summed up:
as §3

Test [9] concerns CCRF-CEM. In words: Cell cycle arrest in human CCRF-CEM assessed as accumulation at subG1 phase at 1 x GIC50 after 24 hrs by flow cytometry. The test is classed as functional. In a few lines: (§4)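 Subconfluent CCRF-CEM (5 × 10⁵ cells/mL, RPMI 1640 + 10% FCS, 37 °C CO₂) exposed 24 h at 1× or 5× GIC₅₀, vehicle controls alongside. Cells fixed overnight in 70% ethanol at -20 °C, hypotonic citrate wash, RNase 50 μg/mL, propidium iodide stain, 488 nm flow cytometry. Sub-G1 = particles with PI content below G0/G1 cells. Reported as % of total cells.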

For test [10], the system named is CCRF-CEM. Kind of test: Cell cycle arrest in human CCRF-CEM assessed as accumulation at subG1 phase at 5 x GIC50 after 24 hrs by flow cytometry. The test is classed as functional. In a few lines: as §4
For test [11], the system named is CCRF-CEM. Kind of test: Cell cycle arrest in human CCRF-CEM assessed as accumulation at G1 phase at 1 x GIC50 after 24 hrs by flow cytometry. The test is classed as functional. In a few lines:
as §4

The subject of test [12] is CCRF-CEM. In words: Cell cycle arrest in human CCRF-CEM assessed as accumulation at G1 phase at 5 x GIC50 after 24 hrs by flow cytometry. It is filed as functional. Summed up: as §4
In test [13] the test system is CCRF-CEM. In words: Cell cycle arrest in human CCRF-CEM assessed as accumulation at S phase at 1 x GIC50 after 24 hrs by flow cytometry. It is filed as functional. Summed up: as §4
In test [14] the test system is CCRF-CEM. Kind of test: Cell cycle arrest in human CCRF-CEM assessed as accumulation at S phase at 5 x GIC50 after 24 hrs by flow cytometry. The test is classed as functional. Summed up:
as §4

The test system of test [15] is CCRF-CEM. In words: Cell cycle arrest in human CCRF-CEM assessed as accumulation at G2/M phase at 1 x GIC50 after 24 hrs by flow cytometry. It is filed as functional. In a few lines: as §4
The subject of test [16] is CCRF-CEM. In words: Cell cycle arrest in human CCRF-CEM assessed as accumulation at G2/M phase at 5 x GIC50 after 24 hrs by flow cytometry. It is filed as functional. Summed up:
as §4

For test [17], the system named is CCRF-CEM. In words: Antimitotic activity in human CCRF-CEM cells assessed as decrease in mitotic histone H3 at 1 x GIC50. The test is classed as functional. Set-up: scale not given: the % may be the effect or the level left. In a few lines:
(§5)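 CCRF-CEM cells seeded subconfluent at 5 × 10⁵ cells/mL in RPMI 1640 with 10% FCS, 10 mM glutamine, penicillin/streptomycin, 37 °C humidified CO₂. Exposed 24 h at 1× or 5× GIC₅₀; vehicle controls harvested at 24 h. Ethanol-fixed cells labelled with anti-phospho-histone H3 Ser10 and mitotic cells counted by flow cytometry as % of total population.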

In test [18] the test system is CCRF-CEM. In words: Antimitotic activity in human CCRF-CEM cells assessed as decrease in mitotic histone H3 at 5 x GIC50. It is filed as functional. More on the design: scale not given: the % may be the effect or the level left. In a few lines: as §5
Test [19] relates to CCRF-CEM. In words: Inhibition of RNA synthesis in human CCRF-CEM assessed as assessed as BrdU incorporation at 1 x GIC50 after 24 by flow cytometry. It is filed as functional. More on the design: scale not given: the % may be the effect or the level left. In a few lines:
(§6)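 CCRF-CEM culture as for cell cycle (24 h, 1× or 5× GIC₅₀). Cells pulsed 30 min with 1 mM bromouridine before harvest. Fixed in 1% paraformaldehyde/0.05% NP-40. Stained with anti-BrdU antibody cross-reacting with BrU, then FITC secondary, PI and RNase A. BrU+ cells quantified by 488 nm flow cytometry.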

The test system of test [20] is CCRF-CEM. In words: Inhibition of RNA synthesis in human CCRF-CEM assessed as assessed as BrdU incorporation at 5 x GIC50 after 24 by flow cytometry. The test is classed as functional. Set-up: scale not given: the % may be the effect or the level left. In a few lines:
as §6

Test [21] has as its system CCRF-CEM. Kind of test: Inhibition of DNA synthesis in human CCRF-CEM assessed as assessed as BrdU incorporation at 1 x GIC50 after 24 by flow cytometry. It is filed as functional. More on the design: scale not given: the % may be the effect or the level left. Summed up: (§7)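 Culture as for cell cycle work (CCRF-CEM, 24 h, 1× or 5× GIC₅₀). Pulse with 10 μM BrdU for 30 min before harvest. Fixed in 70% ethanol, DNA denatured in 2 M HCl, neutralized with 0.1 M borax. Stained with anti-BrdU and FITC secondary, plus PI 0.1 mg/mL and RNase A. BrdU+ cells counted by flow cytometry.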

Test [22] concerns CCRF-CEM. In words: Inhibition of DNA synthesis in human CCRF-CEM assessed as assessed as BrdU incorporation at 5 x GIC50 after 24 by flow cytometry. The test is classed as functional. More on the design: scale not given: the % may be the effect or the level left. Summed up:
as §7

Test [23] deals with CCRF-CEM. In words: Inhibition of DNA synthesis in human CCRF-CEM assessed as assessed as BrdU incorporation after 24 by flow cytometry. It is filed as functional.
For the next test, the system named is A549. In words: Cytostatic activity against human A549 cells after 5 days by SRB assay. The test is classed as functional. To be noted: A549, 120 h. In a few lines: as §1
For test [24], the system named is DU-145. Kind of test: Cytostatic activity against human DU145 cells after 5 days by SRB assay. The test is classed as functional. To be noted: DU-145, 120 h. Summed up: as §1
The next test deals with HCT-116. Kind of test: Cytostatic activity against human HCT116 cells after 5 days by SRB assay. It is filed as functional. To be noted: HCT-116, 120 h. In a few lines: as §1
In test [25] the test system is DU-145. In words: Cellular uptake ion human DU145 cells assessed as triphosphate level measured per million cells after 6 hrs.
Test [26] concerns DU-145. In words: Cellular uptake ion human DU145 cells assessed as triphosphate level measured per million cells after 24 hrs.

As usually defined, the GI50 is the concentration that inhibits growth by half. For orientation: IC50 means the concentration at which inhibition is half-maximal. As for `OC[C@H]1O[C@@H](n2ccc3c(-c4ccco4)ncnc32)[C@H](O)[C@@H]1O`, the GI50 came to 49 nM in test [1]; 130 nM in the test on NCI-H23; 14 nM in the test with PC-3; 20 nM in the test with HCT-15; 12 nM in the test with BT-549; 88 nM in the test with A549. For the same molecule, the concentration for 50% growth inhibition (GI50) in the test with DU-145 [24] is 7 nM; in the test with HCT-116, 78 nM. Further, the IC50 in the test with HL-60 was 810 nM; in the test with CCRF-CEM [2] it was 310 nM; in test [3], 770 nM. Besides, the “inhibition (INH)” value is recorded as 4.7% in the test on CCRF-CEM [4] and 31.33% with CCRF-CEM [23]. Further, the Activity with DU-145 [5] amounted to 950 pmol; in the test with DU-145 [6], 4124 pmol; with DU-145 [7] it was 207 pmol; in the test on DU-145 [8] it was 6842 pmol; with CCRF-CEM [9], 16.5%; in the test on CCRF-CEM [10], 60.2%. Besides, the Activity in the test on CCRF-CEM [11] is 44.9%; in the test with CCRF-CEM [12], 46.7%; with CCRF-CEM [13] it was 42.2%; in the test with CCRF-CEM [14], 44.6%; in the test with CCRF-CEM [15], 12.9%; in the test on CCRF-CEM [16], 6.8%. In addition, the Activity turned out to be 1.21% with CCRF-CEM [17]; 0.48% in the test on CCRF-CEM [18]; 28.7% in the test with CCRF-CEM [19]; 4.7% in the test on CCRF-CEM [20]; 54.3% in the test with CCRF-CEM [21]; 31.3% in the test on CCRF-CEM [22]. In addition, the “triphosphate (NTP) level” value is recorded as 88.4 pmol in the test on DU-145 [25] and 109 pmol in the test on DU-145 [26].
As to `OC[C@H]1O[C@@H](n2cc(Cl)c3c(-c4ccco4)ncnc32)[C@H](O)[C@@H]1O`, the GI50 (in test [1]; with A549; in the test on DU-145 [24]; with HCT-116) was > 10000 nM each time. For the same molecule, the IC50 with HL-60 is 21600 nM; with CCRF-CEM [2] it was 3800 nM; in test [3] it was > 40000 nM. The Activity was found to be 20.1 pmol in the test on DU-145 [5], 164 pmol in the test on DU-145 [6], 45 pmol with DU-145 [7] and 332 pmol with DU-145 [8]. For the same molecule, the “triphosphate (NTP) level” value in the test on DU-145 [25] stood at 19.2 pmol; in the test on DU-145 [26] it was 21.2 pmol.

For the origin of these results see ChEMBL document CHEMBL1156780, “6-(Het)aryl-7-deazapurine ribonucleosides as novel potent cytostatic agents” (J Med Chem, 2010).
